Rows were chosen to be rich in hits. Some 2.1% of all compounds tested hit in one or more screens of this group.
Runt-SMMHC FRET – inhibitors of human RUNX1 Runt domain binding to CBFb-SMMHC. inhibition, % at 20 µM. AID 1434. 220,000 compounds, 0.74% hits. Cerulean-Runt/Venus-CBFb-SMMHC FRET ratio 530/480, 1 h. Q01196+Q13951;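 active = mean inhibition across duplicate retests at 20 µM reaching about 50%, limit read from the data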;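 also: 0% = DMSO wells and 100% = wells with excess untagged CBFb-SMMHC; inhibitors lower the FRET ratio by blocking Runt binding to CBFb-SMMHC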
p97 ATPase inh – inhibitors of human p97 ATPase | P55072 | recombinant p97 ATPase, Kinase-Glo ATP luminescence, 3 h | inhibition, % at 8 µM | 220,000 compounds, 0.42% hits | AID 1481; in the data active = inhibition above about 15%;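 also: 0% = DMSO vehicle and 100% = wells lacking enzyme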
Target sequence (P55072 whole entry, looked up): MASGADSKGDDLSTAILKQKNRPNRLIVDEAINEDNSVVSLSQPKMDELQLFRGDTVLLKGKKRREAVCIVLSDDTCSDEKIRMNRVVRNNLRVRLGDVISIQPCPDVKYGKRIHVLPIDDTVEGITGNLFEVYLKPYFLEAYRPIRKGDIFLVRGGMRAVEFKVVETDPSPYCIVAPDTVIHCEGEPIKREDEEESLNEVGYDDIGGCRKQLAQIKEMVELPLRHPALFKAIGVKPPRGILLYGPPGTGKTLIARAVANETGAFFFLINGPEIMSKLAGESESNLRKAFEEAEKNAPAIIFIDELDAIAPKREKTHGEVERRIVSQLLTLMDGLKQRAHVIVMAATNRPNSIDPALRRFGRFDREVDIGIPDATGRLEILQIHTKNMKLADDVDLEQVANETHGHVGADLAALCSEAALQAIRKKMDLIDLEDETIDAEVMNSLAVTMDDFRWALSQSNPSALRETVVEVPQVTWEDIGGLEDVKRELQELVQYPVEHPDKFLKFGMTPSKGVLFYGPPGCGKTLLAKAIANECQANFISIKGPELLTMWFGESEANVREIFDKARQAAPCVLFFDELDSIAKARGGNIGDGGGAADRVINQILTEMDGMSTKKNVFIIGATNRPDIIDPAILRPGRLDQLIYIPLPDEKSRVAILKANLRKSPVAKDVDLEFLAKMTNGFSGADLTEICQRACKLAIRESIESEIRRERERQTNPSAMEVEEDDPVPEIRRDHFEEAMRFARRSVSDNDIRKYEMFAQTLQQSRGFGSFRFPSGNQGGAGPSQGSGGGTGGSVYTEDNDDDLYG
Runt-CBFb FRET – blocks binding of human RUNX1 Runt domain to CBFb; Q01196+Q13951; Cerulean-Runt/Venus-CBFb FRET ratio 530/480, 1 h; inhibition, % at 20 µM; 220,000 compounds, 0.46% hits;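 active = inhibition over about 50% at 20 µM in the single-dose screen, limit read from the data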;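 also: 0% = DMSO wells and 100% = excess unlabeled CBFb competitor control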
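test system = Cerulean-tagged RUNX1 Runt domain (FRET donor) fusion protein | reagent = Venus-CBFb binding partner, 100 nM | incubation = protein complex preformed 1 h, compound exposure 1 h, room temperature, dark | detection = FRET fluorescence | read-out basis = loss of energy transfer signal | controls = 5 µM unlabeled CBFb as full-inhibition high control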
Tb hexokinase – blocks Trypanosoma brucei hexokinase 1 activity | recombinant TbHK1, G6PDH-coupled NADH A340 | inhibition, % at 10 µM | 220,000 compounds, 0.11% hits | AID 1430;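 active = inhibition of 50% or more in the single-dose primary screen; inactive = inhibition below 50%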
RanGTP-Imp inh – inhibitors of RanGTP-importin-beta interaction, primary screen, biochemical, FRET, CFP-Ran, YFP-importin-beta, homogeneous. cell-free CFP-Ran/YFP-importin-beta FRET ratio. inhibition, % (test concentration not listed). 300,000 compounds, 1.1% hits. AID 2216;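 active = more than half of the replicate wells show a fall in the fluorescence ratio signal beyond about 16%, limit read from the data, passing the limit was not always enough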;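 also: 0% = DMSO wells and 100% = Ran loaded with GDP instead of GTP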
Hck Nef HTS – blocks Nef-activated human Hck kinase | P08631 | Recombinant Hck-YEEI plus Nef, Z-Lyte FRET kinase assay | inhibition, % at 20 µM | 220,000 compounds, 0.68% hits | AID 463187;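 active = Hck-Nef kinase inhibition above about 50%, limit read from the data; inactive = inhibition below that limit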;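 also: 0% = DMSO with Hck plus Nef and 100% = Hck alone without Nef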
Hck Nef conf – confirmation of Hck-Nef kinase inhibitors; shares compounds with Hck Nef HTS; Recombinant Hck-YEEI:Nef, Z-Lyte FRET kinase assay; calls only at 10 µM; 1,300 compounds, 28% hits; AID 463188;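 active = average inhibition of at least 50%, with Z-scores no higher than 3 in both the phospho-tyrosine peptide and fluorescence counterscreens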
Starred values were filed as active, the others as inactive; i = inactive; ? = inconclusive; · = no result given; + = active, no number.

SMILES	Runt-SMMHC FRET	p97 ATPase inh	Runt-CBFb FRET	Tb hexokinase	RanGTP-Imp inh	Hck Nef HTS	Hck Nef conf
COc1ccc(C(C(=O)Nc2ccc(C(C)C)cc2)N(C)C(=O)c2ccc(=O)[nH]c2)cc1 (stereo unspecified)	-7.1	-3.5	-2.6	-4.3	0.1	24.7	·
Cc1cccc(N2CCN(CC(O)COCc3cccs3)CC2)c1C (stereo unspecified)	-2.8	0.0	-2.5	6.0	-0.9	2.7	·
CCOC(=O)C1CCN(c2nc3cc(OC)ccc3cc2C#N)CC1	1.8	-0.4	15.2	2.7	-0.6	7.2	·
COc1cc(/C=C(/C#N)c2nc3ccccc3[nH]2)ccc1OCc1ccc(C(=O)O)o1	62.6*	5.3	49.8	-30.1	5.9	56.3*	+
COC(=O)C1=CNC=C(C(=O)OC)C1c1cccc2ccccc12	·	·	·	·	0.3	·	·
Clc1ccc2[nH]c3c(c2c1)CCc1cn[nH]c1-3	-1.3	1.5	4.0	-1.6	-3.7	59.6*	+
Cc1ccc(C(=O)Nc2cccc(C(F)(F)F)c2)cc1NC(=O)c1cnnc2ccccc12	-6.1	·	1.7	-9.0	8.4	73.7*	i
N=c1c(S(=O)(=O)c2ccccc2)cc2c(=O)n3ccccc3nc2n1CCN1CCOCC1	·	0.6	·	-2.0	·	23.8	·
Cc1ccc2nc(N3CCN(C(=O)CCCC(=O)O)CC3)nc(-c3ccccc3)c2c1	·	·	·	·	16.6*	·	·
COc1cccc(NC(=O)CN(C)C(=O)c2ccc(-c3ccccc3Cl)o2)c1	·	·	·	·	1.0	·	·
CC1(C)CC(=O)C=C(Nc2ccc(F)c(Cl)c2)C1	·	·	·	·	4.1	·	·
Cc1ccc(C2C3=C(CC(C)(C)CC3=O)Nc3[nH]c(=S)[nH]c(=O)c32)cc1 (stereo unspecified)	71.3*	·	18.0	·	·	·	·
Cc1ccc2occ(C3N[C@H](C(=O)O)CS3)c(=O)c2c1 (stereo partly specified)	2.1	4.9	1.9	-1.4	2.7	73.2*	i
Cc1cc(-c2csc(NC(=O)c3ccc(=O)[nH]c3)n2)c(C)n1Cc1ccco1	-7.9	51.4*	20.1	-12.1	-4.4	81.2*	i
CCCCNc1c([N+](=O)[O-])ncn1C	0.8	3.6	0.0	-20.8	-4.4	15.5	·
Cc1ccccc1NC(=O)c1ccc(NC(=O)C2CC(=O)OC23CCCCC3)cc1 (stereo unspecified)	-0.9	-4.7	2.3	6.0	1.8	-9.9	·
Cc1cc2oc(=O)cc(CN3CCC(C)CC3)c2cc1Cl	-3.1	-0.4	-3.7	2.6	1.0	2.4	·
CC(=O)Oc1cc(OC(C)=O)c2c(C)cc(=O)oc2c1	19.4	2.1	11.4	-22.0	?	36.5	·
C=CCn1cc(/C=C2/NC(=O)NC2=O)c2ccccc21	-8.3	5.6	2.6	-6.8	-1.6	61.2*	i
N#Cc1sc2nc(-c3ccccc3)cc(-c3ccco3)c2c1N	-15.5	12.1	20.2	-1.0	-64.9	3.5	·
COc1ccc(Nc2nc3ccccc3nc2-n2nc(C)cc2C)cc1	-25.6	-0.8	-13.7	-4.4	1.1	-0.7	·
O=c1c2ccccc2oc2cc(NCCCN3CCOCC3)ccc12	·	·	·	·	45.6*	·	·
Cc1[nH]nc2c1C(c1ccc(O)cc1)C1=C(CC(C)(C)CC1=O)N2 (stereo unspecified)	-1.2	0.7	0.3	-30.6	-0.9	29.8	·
OCCCNc1nc(-c2ccc(Cl)cc2)nc2ccccc12	·	·	·	·	4.1	·	·
Cc1ccsc1C1NC(=O)c2c(sc3c2CCCC3)N1 (stereo unspecified)	15.7	-5.3	10.7	-0.6	5.2	5.6	·
Nc1c(Cl)ncnc1N/N=C/c1ccccn1	78.2*	-5.1	35.7	42.2	·	1.8	·
CCC(=O)OC1(C)C(=O)C2=COC(c3ccc(OC)cc3)=CC2=C(Br)C1=O (stereo unspecified)	-45.5	·	12.7	-32.9	-29.3	81.0*	i
Cc1ccccc1Nc1ncnc2c1cnn2-c1ccccc1	2.1	-3.0	0.9	7.6	-1.1	56.0*	+
